Measured values reported in ChEMBL document CHEMBL1146494, “Anthrone and oxanthrone C-glycosides from Picramnia latifolia collected in Peru” (J Nat Prod, 2004).
Values after ≈ are worked out from the molar mass of the structure shown.

Key:
[1] = test system: Mus musculus; experiment: Toxicity in human Lu1 cells xenografted mouse at 6.25 to 50 mg/kg, ip after 4 days; format: organism-based; design: dose 6.25-50 mg/kg, route intraperitoneal; settings: in vivo, 96 h
Summary of the method: (§1)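 In vivo hollow fiber assay in mice. Fibers containing the cancer cells were implanted at intraperitoneal and subcutaneous sites. The compound was given i.p. at 6.25, 12.5, 25 and 50 mg/kg body weight per injection, once daily for 4 days. Readouts were growth of the fiber-borne cells at each site, plus body weight and overt toxicity over the test period.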

[2] = test system: Mus musculus; experiment: Toxicity in human MCF7 cells xenografted mouse at 6.25 to 50 mg/kg, ip after 4 days; format: organism-based; design: dose 6.25-50 mg/kg, route intraperitoneal; settings: in vivo, 96 h; summary of the method: as §1
[3] = test system: Mus musculus; experiment: Toxicity in human LNCAP cells xenografted mouse at 6.25 to 50 mg/kg, ip after 4 days; format: organism-based; design: dose 6.25-50 mg/kg, route intraperitoneal; settings: in vivo, 96 h; summary of the method: as §1
[4] = test system: MCF7; experiment: Cytotoxicity against human MCF7 cells; format: functional; settings: read-out: ED50 (the source's name)
[5] = Cytotoxicity against HUVEC; format: cell-based; settings: human, HUVEC cells; read-out: ED50 (the source's name)
[6] = test system: LNCaP; experiment: Cytotoxicity against human LNCAP cells; format: functional; settings: read-out: ED50 (the source's name)
[7] = test system: Lu1; experiment: Cytotoxicity against human Lu1 cells; format: functional; settings: read-out: ED50 (the source's name)

Structure (SMILES) | Activity [1] | Activity [2] | Activity [3] | EC50 [4] | CC50 [5] | EC50 [6] | EC50 [7]
Cc1cc(O)c2c(c1)C(=O)c1ccc(O)c(O)c1C2=O | Non-toxic | Non-toxic | Non-toxic | 4.7 mg/L (≈ 17.4 µM) | 5 mg/L (≈ 18.5 µM) | 3.6 mg/L (≈ 13.3 µM) | 3 mg/L (≈ 11.1 µM)
Cc1cc(O)c2c3c(cccc13)-c1cccc(O)c1C2=O |  |  |  | > 5 mg/L | > 5 mg/L | > 5 mg/L | > 5 mg/L
COc1cc(O)c2c(c1)C(=O)c1c(O)cc(C)cc1C2=O |  |  |  | > 5 mg/L | > 5 mg/L | > 5 mg/L | > 5 mg/L
Cc1cc(O)c2c(c1)-c1cccc3ccc(O)c(c13)C2=O |  |  |  | > 5 mg/L | > 5 mg/L | > 5 mg/L | > 5 mg/L
CC[C@H](CC[C@@H](C)[C@H]1CC[C@H]2[C@@H]3CC=C4C[C@@H](O)CC[C@]4(C)[C@H]3CC[C@]12C)C(C)C [BETA-SITOSTEROL] |  |  |  | > 5 mg/L | > 5 mg/L | > 5 mg/L | > 5 mg/L
Cc1cc(O[C@@H]2O[C@H](CO)[C@@H](O)[C@H](O)[C@H]2O)c2c(c1)C(=O)c1cccc(O)c1C2=O [CHRYSOPHANEIN] |  |  |  | > 5 mg/L | > 5 mg/L | > 5 mg/L | > 5 mg/L
Cc1cc(O)c2c(c1)C(=O)c1cccc(O)c1C2=O [CHRYSOPHANOL] |  |  |  | > 5 mg/L | > 5 mg/L | > 5 mg/L | > 5 mg/L
Cc1cc(O)c2c(c1)[C@@H](C[C@H]1OC[C@@H](OC(=O)c3ccccc3)[C@@H](O)[C@@H]1O)c1cccc(O)c1C2=O [PICRAMNIOSIDE G] |  |  |  | > 5 mg/L | > 5 mg/L | > 5 mg/L | > 5 mg/L
Cc1cc(O)c2c(c1)[C@H](C[C@H]1OC[C@@H](OC(=O)c3ccccc3)[C@@H](O)[C@@H]1O)c1cccc(O)c1C2=O [PICRAMNIOSIDE H] |  |  |  | > 5 mg/L | > 5 mg/L | > 5 mg/L | > 5 mg/L
Cc1cc(O)c2c(c1)C(=O)c1cccc(O[C@@H]3O[C@H](CO)[C@@H](O)[C@H](O)[C@H]3O)c1C2=O [PULMATIN] |  |  |  | > 5 mg/L | > 5 mg/L | > 5 mg/L | > 5 mg/L
COc1cc2ccc(=O)oc2cc1O [SCOPOLETIN] |  |  |  | > 5 mg/L | > 5 mg/L | > 5 mg/L | > 5 mg/L
CC[C@H](CC[C@@H](C)[C@H]1CC[C@H]2[C@@H]3CC=C4C[C@@H](O[C@@H]5O[C@H](CO)[C@@H](O)[C@H](O)[C@H]5O)CC[C@]4(C)[C@H]3CC[C@]12C)C(C)C [SITOGLUSIDE] |  |  |  | > 5 mg/L | > 5 mg/L | > 5 mg/L | > 5 mg/L
O=c1ccc2ccc(O)cc2o1 [UMBELLIFERONE] |  |  |  | > 5 mg/L | > 5 mg/L | > 5 mg/L | > 5 mg/L
